A selection: hits, their analogues and other compounds. The true share with any hit is near 2.5%.
bovine MsrA act – bovine methionine sulfoxide reductase A activation; purified bovine MsrA, absorbance read-out; activation, % at 10.6 µM; 360,000 tested, 0.3% active; AID 602163; in the data active means activation above about 7.5%;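 further: 0% = vehicle and 100% = reference activator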
NR2E3 ag-1 – human photoreceptor-specific nuclear receptor agonism; inhibition of corepressor binding, % at 3.98 µM; CHO-S Gal4-NCOR/VP16-NR2E3 two-hybrid, luciferase; AID 602229; Q9Y5X4; 360,000 tested, 0.35% active;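 active means inhibition above the mean of all tested compounds plus 3 SD, cut at about 70% in these data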;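 further: 0% = DMSO with NR2E3 transfected cells and 100% = cells lacking NR2E3 construct; higher means lower luciferase signal from less NR2E3 corepressor binding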
Target sequence (Q9Y5X4 whole entry, looked up, the tested form may be a part): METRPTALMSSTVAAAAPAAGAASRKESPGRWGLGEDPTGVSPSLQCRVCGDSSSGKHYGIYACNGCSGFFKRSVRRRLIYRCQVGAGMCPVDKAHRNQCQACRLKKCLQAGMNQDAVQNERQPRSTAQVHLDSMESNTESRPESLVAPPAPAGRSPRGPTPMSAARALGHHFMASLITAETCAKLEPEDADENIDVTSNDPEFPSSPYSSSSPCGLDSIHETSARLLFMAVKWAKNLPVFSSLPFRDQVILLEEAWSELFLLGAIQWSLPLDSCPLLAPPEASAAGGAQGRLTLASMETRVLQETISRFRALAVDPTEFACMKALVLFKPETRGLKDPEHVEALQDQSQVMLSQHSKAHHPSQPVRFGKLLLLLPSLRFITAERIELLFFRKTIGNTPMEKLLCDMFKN
GalR3 antag – human GalR3 antagonism | HEK293 GalR3-CNG cAMP membrane potential fluorescence; galR3 body fused to GalR1 C-terminus | AID 651719 | inhibition, % at 3 µM | 360,000 tested, 0.44% active;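 active means inhibition above the screen-wide average plus 3 SD, cut at about 13% in these data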;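 further: forskolin and galanin both at EC90 stimulate the cells; cAMP rise reported by CNG channel membrane potential dye signal; 0% = forskolin plus galanin with DMSO and 100% = forskolin alone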
Target sequence (O60755 1-299 limits assumed): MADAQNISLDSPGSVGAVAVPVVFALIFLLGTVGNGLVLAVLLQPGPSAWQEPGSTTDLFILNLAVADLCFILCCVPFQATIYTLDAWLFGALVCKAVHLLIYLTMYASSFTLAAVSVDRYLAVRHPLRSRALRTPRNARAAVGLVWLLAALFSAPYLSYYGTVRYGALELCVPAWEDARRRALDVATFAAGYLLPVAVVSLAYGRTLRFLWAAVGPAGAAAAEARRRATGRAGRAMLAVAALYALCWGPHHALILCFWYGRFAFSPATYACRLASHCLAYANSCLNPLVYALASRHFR
MsrA inh – inhibitors of bovine MsrA; 360,000 tested, 0.75% active; inhibition, % at 15.5 µM; purified bovine MsrA, absorbance read-out; AID 651718; in the data active means inhibition above about 4.5%;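 further: 0% = vehicle wells with enzyme and 100% = reference inhibitor wells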
NR2E3 ag-2 – activates human photoreceptor nuclear receptor NR2E3 | GST-NR2E3/biotin-RetCOR TR-FRET, 1536-well | Q9Y5X4 | inhibition of corepressor binding, % at 4.78 µM | AID 2300 | 320,000 tested, 0.12% active;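 active means percent inhibition above the cutoff of mean plus 3 SD of all tested compounds, set per screening campaign, cut at about 20% in these data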;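 further: 0% = DMSO wells and 100% = biotin wells as full block of FRET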
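Material: NR2E3–RetCOR corepressor complex | Quantity: 1.35 nM GST-tagged NR2E3 final | Schedule: 5 h at 4 °C | Replication: Singlicate compound wells | Reagent: RetCOR corepressor, biotinylated, 7 nM | Controls: Biotin wells as high control, 0.6% DMSO wells as low control | Signal: TR-FRET, Eu(K)-anti-GST donor, streptavidin-D2 acceptor, ex 340, em 617/671 nm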
NadD block – NadD (S. aureus) enzyme inhibition | purified NadD enzyme, colorimetric absorbance read-out | inhibition, % at 20 µM | 360,000 tested, 0.78% active; in the data active means inhibition above about 26%
Numbers without * were called inactive; / = not tested or not shown.

SMILES	bovine MsrA act	NR2E3 ag-1	GalR3 antag	MsrA inh	NR2E3 ag-2	NadD block
Cc1ccccc1OCCCc1c(C)n[nH]c1C	-0.2	0.3	4.3	1.1	-0.2	-0.2
O=C(COc1ccc2ccccc2c1)N/N=C/c1ccccn1	-3.6	-5.4	-1.0	0.2	-2.3	4.8
Oc1c(Br)cc(Br)cc1CNc1cccc2cccnc12	0.0	-4.0	-10.9	0.6	5.8	57.2*
Cc1cc(/C=N/NC(=O)Cn2c3ccccc3c(=O)c3ccccc32)c(C)n1-c1ccccc1	-2.5	-36.9	-4.6	1.1	2.3	44.9*
CCOC(=O)C1=C(c2ccccc2)N=c2s/c(=C\c3ccc(O)cc3)c(=O)n2C1c1cccs1 (stereo unspecified)	-2.7	-25.1	-5.2	1.4	-1.8	34.6*
COc1ccc(-c2noc(CN(C)C(=O)c3ccoc3C)n2)cc1OC	-7.1	-26.3	-8.8	0.3	1.6	0.6
O=C(Nc1ccc(C(=O)O)cc1)/C(=C\C=C\c1ccccc1)NC(=O)c1ccccc1Cl	-6.9	-51.9	-1.4	5.8*	-3.5	5.6
COc1cc(C2Nc3cccc4cccc(c34)N2)cc(OC)c1O	-7.9	-1.1	7.2	4.2	-0.6	31.7*
Cc1cc(C)cc(NC(=O)Nc2ccc(-n3ccc(C(F)(F)F)n3)cc2)c1	0.2	0.1	-8.2	0.5	-3.1	-3.5
CSc1cccc(-n2cc(-c3ccc4c(c3)OCO4)[nH]c2=O)c1	-4.6	-207.0	/	/	9.3	38.6*
O=C(O)c1cc(O)c2c(c1)[C@H]([C@H]1c3cc(C(=O)O)cc(O)c3C(=O)c3c(O[C@@H]4O[C@H](CO)[C@@H](O)[C@H](O)[C@H]4O)cccc31)c1cccc(OC3O[C@H](CO)[C@@H](O)[C@H](O)[C@H]3O)c1C2=O (stereo partly specified)	-5.8	-43.2	/	1.8	15.1	68.4*
CCOCCCNc1ccc(N2C(=O)C3CCCCC3C2=O)cc1[N+](=O)[O-] (stereo unspecified)	-8.2	7.1	-2.8	-0.5	3.9	-2.2
CC1(C)CC[C@]2(C(=O)n3ccnc3)CC[C@]3(C)[C@H](C(=O)C=C4[C@@]5(C)C=C(C#N)C(=O)C(C)(C)[C@@H]5CC[C@]43C)[C@@H]2C1	-6.7	26.8	-3.0	-1.2	/	43.4*
O=C(C(=O)N1CCC(CNS(=O)(=O)c2cc(C(F)(F)F)cc(C(F)(F)F)c2)CC1)c1cccs1	/	/	-1.4	0.4	/	/
Cc1ccc(Oc2nc(CN3CCOCC3)nc3sc4c(c23)CCC(C)C4)cc1 (stereo unspecified)	-2.1	-12.3	-2.1	1.4	-0.5	3.3
COc1cc(C(=O)N/C(=C\c2cn(C)c3ccccc23)C(=O)NCCCO)cc(OC)c1OC	-10.5	12.6	0.8	4.7*	2.5	-0.4
COc1cc(/C=N/NC(=O)c2ccc(CN3c4cccc5cccc(c45)S3(=O)=O)cc2)cc(OC)c1O	-11.0	1.4	-3.4	4.6*	/	24.8
CC1Oc2cc3oc4c(O)c5c(cc4c(=O)c3c(O)c2C1(C)C)C=CC(C)(C)O5 (stereo unspecified)	/	/	/	/	-0.9	/
Cn1cc(/C=C2\SC(=S)N(NC(=O)c3ccccc3Cl)C2=O)c2ccccc21	-5.3	-0.8	-0.3	1.7	1.1	39.5*
COc1cc2c(cc1NC(=O)CN1C(=O)NC3(CCc4ccccc43)C1=O)oc1ccccc12 (stereo unspecified)	0.3	29.0	-6.1	3.1	2.3	35.5*
Cc1ccc(C)c(N2CC(C(=O)Nc3nccs3)CC2=O)c1 (stereo unspecified)	-2.2	-5.2	-6.4	1.6	4.7	-4.0
CN1C(=O)C(CC(=O)Nc2ccccc2F)N(NC(=O)c2ccc(Br)cc2)C1=S (stereo unspecified)	-0.1	-31.1	-7.7	-0.6	-2.2	3.7
O=S(=O)(Nc1nc(-c2ccco2)c(-c2ccco2)s1)c1ccc(F)cc1F	-1.0	-7.5	9.2	0.8	/	6.2
CC(CN1CCCC1)OC(=O)c1ccc(F)cc1 (stereo unspecified)	-6.8	-9.1	-7.1	-0.2	0.1	-6.6
O=C1CCCCC1CCS(=O)(=O)NCc1ccccc1 (stereo unspecified)	/	/	-1.5	-0.8	/	/
SMILES	bovine MsrA act	NR2E3 ag-1	GalR3 antag	MsrA inh	NR2E3 ag-2	NadD block
Cc1cc2cc(C(c3nnnn3CC3CCCO3)N3CCCc4ccccc43)c(=O)[nH]c2cc1C (stereo unspecified)	-1.6	-4.7	-3.1	4.6*	/	9.3
COc1cnc(-c2ccccn2)nc1Oc1ccccc1Cl	2.0	-0.2	-4.9	0.7	1.2	3.6
COc1ccc(C2Nc3cccc4cccc(c34)N2)cc1Br	-1.7	-36.3	-8.5	-0.1	1.4	49.2*
CCCc1cc(-c2nc(N)ncc2-c2ccc3c(c2)OCCCO3)c(O)cc1OC	0.8	0.4	-4.0	0.4	-1.7	1.5
Cc1ccc(NS(=O)(=O)c2cc([N+](=O)[O-])ccc2NNC(=S)Nc2cccc(Cl)c2)c(C)c1	-6.2	-40.6	/	/	1.3	45.7*
COc1cc(/C=C2/SC(=S)NC2=O)ccc1OS(=O)(=O)c1ccc(C)cc1	-9.9	76.7*	/	/	-2.7	19.4
COc1ccc(OC)c(S(=O)(=O)NCC(c2ccco2)N2CCc3ccccc32)c1 (stereo unspecified)	-8.1	6.9	-3.5	-0.5	3.2	-4.8
Cc1cc(C)c2nc(-c3ccccn3)cc(C(=O)Nc3ccc(S(=O)(=O)Nc4cc(C)on4)cc3)c2c1	-6.2	5.2	-3.2	-0.1	4.3	61.2*
COC(=O)c1ccc(C(=S)N2CCOCC2)cc1	-1.7	-2.4	-3.5	-1.0	0.4	-1.5
CCc1nc2ccc(C(=O)N3CCN(C(=O)c4ccco4)CC3)cn2c1N(C)Cc1nccs1	-7.1	7.1	-2.7	-0.4	/	2.8
Cc1cc(C)c(C(=O)/C=C/c2ccc(C(C)C)cc2)c(=O)[nH]1	-3.5	82.0*	-4.1	1.2	-3.7	-1.4
CCc1nn(CC(=O)NCCCN2CCOCC2)c(=O)c2cc3sccc3n12	0.4	-29.2	-7.2	2.3	-1.5	-0.9
CN(C)c1ccc(C=c2c3ccccc3n3c2cc(-c2ccc(Cl)cc2)[n+]3C)cc1	14.5*	7.2	-3.3	4.2	/	38.9*
O=C(CP(=O)(c1ccccc1)c1ccccc1)N/N=C/c1cc(Br)cc(Br)c1O	-0.5	0.3	-3.5	-0.6	0.9	43.8*
CCCOc1cccc(C2C(C(=O)c3ccc(C)o3)=C(O)C(=O)N2CCN2CCOCC2)c1 (stereo unspecified)	-1.6	-5.6	-6.0	1.5	5.4	4.6
CN1C(=C2C(=O)OC(C)(C)OC2=O)Sc2ccccc21	-4.4	-106.8	-9.2	4.8*	-1.1	-1.7
O=C1N=C(N2CCCCC2)S/C1=C\c1ccc(Cl)cc1	-3.1	-13.8	-8.8	1.2	3.9	-2.9
COc1ccccc1/C=C1\S/C(=N/NC(=O)c2cccc(Br)c2)NC1=O	-2.5	-5.7	-2.8	1.8	-3.1	37.6*
Cc1ccc(N=Nc2c(N)[nH]n3c(=O)cc(-c4ccccc4)nc23)cc1	-4.9	-33.9	-1.4	0.9	2.6	55.3*
O=C(N/N=C/c1cc(Br)cc(Br)c1O)c1cccc(N2CCCC2=O)c1	-5.7	-25.6	4.4	2.6	0.6	33.3*
CC(C)c1cccc(-c2ccc3c(c2)S(=O)(=O)c2cccc(C(=O)NCc4ccccc4Cl)c2C3=O)c1	-1.9	-7.7	/	/	/	34.2*

Assay outcomes (PubChem)
